The values below come from paper PMC8621847 (Research in Pharmaceutical Sciences, 2021).

Entries after “also recorded” stand apart in the source; their conditions may differ.

One data set deals with MCF-7 cell line. The data set can be described thus: MTT cytotoxicity assay, MCF-7 cell line. The following applies: for cytotoxic effect on MCF-7 cell line (in words): MTT assay; for improvement of cytotoxicity by hybridization, compared with VIIa and VIIb: MCF-7, fused pyrazole hybrids versus benzoxazinones VIIa and VIIb. Type of data set: cell-based. An outline of the steps:
(§1)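 Cells grown in RPMI-1640 with 10% FBS and 1% penicillin/streptomycin, seeded at 5-7 × 10^4 per well, 37 °C, 5% CO2. Test compound at final 1, 4, 6, 8, 10, 40, 60, 80 and 100 μM for 48 h. MTT (5 mg/mL in PBS) added for 3 h, formazan dissolved in DMSO, absorbance read at 570 nm. Doxorubicin (20 μM) was the positive control, untreated cells set 100% viability, and medium was the blank. Triplicate, repeated on three days.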

The next data set deals with HUVEC cell line. The data set can be described thus: MTT cytotoxicity assay, HUVEC normal cell line. Type of data set: cell-based. The following applies: Homo sapiens, 48 h, read-out: IC50 HUVEC. In outline: as §1

By IC50 is commonly meant the concentration at which inhibition is half-maximal. Take `O=C1OC(c2ccccc2)=N/C1=C\c1ccc([N+](=O)[O-])cc1` [Vb, (Z)-4-(4-nitrobenzylidene)-2-phenyloxazol-5(4H)-one]: in the data set on MCF-7 cell line, the “cytotoxic effect on MCF-7 cell line (in words)” value is reported as “no remarkable cytotoxic effect; also recorded: no inhibitory activity”. Further, in the data set with HUVEC cell line, the IC50 amounted to 93.3 ± 4.11 µM.

On to `Cc1nc2ccccc2c(=O)n1N1C(=O)/C(=C/c2ccc(Cl)cc2)N=C1c1ccccc1` [XIIIa, (Z)-3-(4-(4-chlorobenzylidene)-5-oxo-2-phenyl-4,5-dihydro-1H-imidazol-1-yl)-2-methylquinazolin-4(3H)-one], for which, in the data set with HUVEC cell line, the IC50 is 94.41 ± 0.89 µM.

As to `COc1cccc2c1C(=O)c1c(O)c3c(c(O)c1C2=O)C[C@@](O)(C(=O)CO)C[C@@H]3O[C@H]1C[C@H](N)[C@H](O)[C@H](C)O1` [Doxorubicin, reference compound], the half-inhibitory concentration (IC50) in the data set on HUVEC cell line came to 21.17 ± 0.05 µM.

Turning to `O=C(N/C(=C/c1ccc([N+](=O)[O-])cc1)c1nc2ccccc2c2cc(=O)[nH]n12)c1ccccc1` [IXb, (E)-N-(2-(4-nitrophenyl)-1-(2-oxo-2,3-dihydropyrazolo[1,5-c]quinazolin-5-yl)vinyl) benzamide], in the data set with MCF-7 cell line, the “improvement of cytotoxicity by hybridization, compared with VIIa and VIIb” value is reported as 3-4 times. Moreover, in the data set with HUVEC cell line, the half-maximal inhibitory concentration (IC50) was 96.2 ± 4.66 µM.

Turning to `Cc1nc2ccccc2c(=O)n1N1C(=O)/C(=C/c2ccc([N+](=O)[O-])cc2)N=C1c1ccccc1` [XIIIb, (Z)-2-methyl-3-(4-(4-nitrobenzylidene)-5-oxo-2-phenyl-4,5-dihydro-1H-imidazol-1-yl) quinazolin-4(3H)-one], in the data set on HUVEC cell line, the IC50 came to 81.2 ± 6.17 µM.

As for `O=C(N/C(=C/c1ccc(Cl)cc1)c1nc2ccccc2c2cc(=O)[nH]n12)c1ccccc1` [IXa, (E)-N-(2-(4-chlorophenyl)-1-(2-oxo-2,3-dihydropyrazolo[1,5-c]quinazolin-5-yl)vinyl)benzamide], the “improvement of cytotoxicity by hybridization, compared with VIIa and VIIb” value in the data set with MCF-7 cell line was 3-4 times. Further, the concentration for half-maximal inhibition (IC50) with HUVEC cell line worked out at 79 ± 3.71 µM.

Turning to `O=C1OC(c2ccccc2)=N/C1=C\c1ccc(Cl)cc1` [Va, (Z)-4-(4-chlorobenzylidene)-2-phenyloxazol-5(4H)-one], the “cytotoxic effect on MCF-7 cell line (in words)” value in the data set with MCF-7 cell line is “no remarkable cytotoxic effect; also recorded: no inhibitory activity”. In addition, the IC50 in the data set on HUVEC cell line worked out at 96.4 ± 2.22 µM.

Take `O=C(N/C(=C/c1ccc(Cl)cc1)c1nc2ccccc2c(=O)o1)c1ccccc1` [VIIa, (E)-N-(2-(4-chlorophenyl)-1-(4-oxo-4H-benzo[d][1,3]oxazin-2-yl)vinyl)benzamide]: the IC50 with HUVEC cell line was 72.2 ± 1.5 µM.
